# Laboratory results reported in article PMC3306454 (ACS Chemical Biology, 2012).
# Several values for one entry are separate records, joined by “and”; a condition that tells them apart may be missing. Identical values can stand only once. Entries after “also recorded” stand apart in the source; their conditions may differ.
# How the values were obtained:
# [1] = test system: RNA 1×1 nucleotide internal loops and fully paired RNA; assay: Competition dialysis, binding selectivity; settings: 1 µM ligand, 1.6 µM RNA, 24 h
# Procedure, shortened: (§1)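 RNAs were run-off transcribed, carried internal loops in a GNRA-hairpin cassette with a fully paired control, and were PAGE-purified. They were folded by heating at 60 °C for 5 min, then slow cooling. Dialysis units with 1.6 μM RNA stood against 1 μM ligand in buffer (8 mM NaH2PO4, 185 mM NaCl, 1 mM EDTA, pH 7.2), stirred 200 rpm, 24 h, 20–22 °C. SDS was added (1% final); Ct was measured spectrophotometrically; Cb = Ct − Cf.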
# [2] = test system: RNA displaying 5’CAG/3’GAC motif; assay: Optical melting experiments; format: binding; settings: for ΔTm (1 equiv.): one equivalent of ligand; for ΔTm (2 equiv.): two equivalents of ligand
# Procedure, shortened: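 RNA in Affinity Buffer was denatured at 90 °C and cooled to 15 °C, with ligand at 1 or 2 equivalents. Absorbance at 260 nm was recorded against temperature at 1 °C/min. Tm was calculated as ΔH°×1000/ΔS° − 273.15.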
# [3] = test system: r(CAG)12-MBNL1 complex; assay: TR-FRET assay, disruption of the r; format: biochemical
# [4] = test system: HD patient-derived fibroblasts expressing r(CAG)69; assay: RT-PCR splicing assay in HD fibroblasts; format: cell-based, Human; settings: for Effect on ATP2A1 splicing: initial screen, 100 µM, both cellular models
# Procedure, shortened: (§2)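 Fibroblasts were grown in MEM with 10% FBS and nonessential amino acids. SK-N-MC cells, with or without stable r(CAG)74, were grown in DMEM with 10% FBS. At ~60% confluence they received test compound at 50–300 μM final (water for untreated) for 48 h. ~1 μg total RNA was reverse transcribed with random primers, followed by RT-PCR, 2% agarose and ethidium staining. Normal isoform fraction was the normal band over total; ≥6 experiments, two-tailed t test versus untreated.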
# [5] = test system: SK-N-MC neuroblastoma cells stably expressing r(CAG)74; assay: RT-PCR splicing assay in neuroblastoma; format: cell-based, Human
# Procedure, shortened: as §2
# [6] = test system: normal neuroblastoma cell line / control cell lines that do not express r(CAG)exp; assay: RT-PCR splicing assay in control cell lines; format: cell-based, Human
# Procedure, shortened: as §2
# [7] = test system: HD fibroblasts and neuroblastoma cellular models; assay: Cell morphology; format: cell-based, Human; settings: for Toxicity as assessed by cell morphology: initial screen, 100 µM, both cellular models
# Procedure, shortened: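 HD patient fibroblasts (r(CAG)69) and SK-N-MC neuroblastoma cells stably expressing r(CAG)74 were grown to ~60% confluence. Fresh medium with test compound was added: 100 μM for the screen, 50–300 μM for the dose series, water for untreated. Cells were kept 48 h, and microscopic images of cell morphology served as the toxicity estimate.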
# [8] = test system: nuclear r(CAG)exp foci in HD-derived fibroblasts; assay: FISH of nuclear r; format: cell-based, Human
# Procedure, shortened: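 Fibroblasts (HD line GM04281: r(CAG)17 and r(CAG)69 HTT alleles) at ~60% confluence were given test compound at 50−300 μM final, or water, for 48 h. Cells were fixed in 4% PFA/PBS at 4 °C, prehybridized (30% formamide, 2X SSC, 10 min), and hybridized with a 5′-Cy3, LNA-modified (CTG)6-CA probe. Washes were at 45 °C then 37 °C, and foci were imaged by fluorescence microscopy.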
# [9] = target: RNA 5’CAG/3’GUC (fully paired RNA); assay: Fluorescence anisotropy direct binding assay; settings: read-out: Dissociation constant, 5’CAG/3’GUC
# Procedure, shortened: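 The RNA was made by run-off transcription and PAGE-purified, then folded by heating at 60 °C. Anisotropy was read at ex 368 nm and em 500 nm. Kd came from a quadratic binding fit of anisotropy versus RNA concentration.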
# [10] = target: RNA containing the 5’CAG/3’GAC motif; assay: Fluorescence anisotropy direct binding assay; settings: read-out: Dissociation constant, 5’CAG/3’GAC
# Procedure, shortened: (§3)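 RNA was titrated into 50 nM fluorescent test compound in Affinity Buffer (20 mM HEPES pH 7.5, 5 mM KCl, 150 mM NaCl, 1 mM MgCl2), equilibrating 5 min between additions. Anisotropy was read at ex 368 / em 500 nm and plotted against RNA concentration. Kd came from a quadratic binding equation fit.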
# [11] = test system: RNA containing 5’CUG/3’GUC; assay: Fluorescence anisotropy direct binding assay
# Procedure, shortened: as §3
# [12] = test system: RNA containing 5’CGG/3’GGC; assay: Fluorescence anisotropy direct binding assay
# Procedure, shortened: as §3
# [13] = test system: RNA 5’CCG/3’GCG; assay: Fluorescence anisotropy direct binding assay
# Procedure, shortened: as §3
# [14] = test system: RNA 5’CAG/3’GCC; assay: Competition dialysis; format: binding; settings: bound ligand relative to amount of RNA target
# Procedure, shortened: as §1
# [15] = test system: RNA 5’CAG/3’GAC; assay: Competition dialysis; format: binding; settings: bound ligand relative to amount of RNA target
# Procedure, shortened: as §1
# [16] = neuroblastoma cells expressing r(CAG)74, 48 h
compound,measurement,setting,value
"COc1ccc2nc3cc(Cl)ccc3c(N)c2c1 [ACMA, 9-amino-6-chloro-2-methoxy acridine]",Binding preference among RNAs,[1],binds preferentially to the fully paired RNA and the RNA displaying 5’CCG/3’GCC
"CN(C)c1ccc2cc3ccc(N(C)C)cc3nc2c1 [AO, Acridine Orange]",Binding preference among RNAs,[1],little preference for binding to a fully paired RNA or any of the RNAs with 1×1 nucleotide internal loops
"N=C(N)Nc1ccc(OC(=O)c2ccc(NC(=N)N)cc2)cc1 [Compound D6, 4-guanidinophenyl 4-guanidinobenzoate]",ΔTm (1 equiv.),[2],3 °C
same,ΔTm (2 equiv.),[2],9 °C
same,Fold more potent than the other compounds studied,[3]; TR-FRET IC50,at least 20 fold
same,IC50,"[3]; pre-formed r(CAG)12-MBNL1 complex, TR-FRET",3000 nM
same,Concentration giving statistically significant improvement of NCOR2 mis-splicing,"[4]; HD fibroblasts, 48 h",100 to 300 µM and 50 to 300 µM
same,Effect on ATP2A1 splicing,[4],most significantly improved ATP2A1 mis-splicing
same,Effect on MAPT pre-mRNA splicing,[5]; neuroblastoma cell line expressing 74 r(CAG) repeats,slightly worsens the splicing of the MAPT pre-mRNA toward the DM-like phenotype
same,Concentration giving statistically significant improvement of ATP2A1 splicing,[5]; [16],100 to 300 µM
same,Concentration giving statistically significant improvement of NCOR2 splicing,[5]; [16],100 to 300 µM
same,Effect on splicing of other tested transcripts,[6]; control cell lines that do not express toxic r(CAG)exp,does not affect the splicing
same,Effect on MAPT pre-mRNA splicing,[6]; normal neuroblastoma cell line,more pronounced effect
same,Effect on cell morphology,[7]; increasing concentration of D6,cell morphology is not affected
same,Toxicity as assessed by cell morphology,[7],least amount of toxicity
same,Effect on nuclear r(CAG)exp foci,[8],does not disrupt the formation of nuclear r(CAG)^exp foci; also recorded: does not significantly affect the number or the intensity of nuclear r(CAG)^exp foci
"N=C(N)c1ccc(-c2cc3ccc(C(=N)N)cc3[nH]2)cc1 [DAPI, 4',6-diamidino-2-phenylindole]",Kd,[9],> 3000 nM
same,Kd,[10],220 ± 60 nM
same,Fold weaker binding to 5’CUG/3’GUC than to 5’CAG/3’GAC,[11]; fluorescence anisotropy,approximately 2.5 fold
same,Kd,"[11]; read-out: Dissociation constant, 5’CUG/3’GUC, direct binding assay",550 ± 200 nM
same,Fold weaker binding to 5’CGG/3’GGC than to 5’CAG/3’GAC,[12]; fluorescence anisotropy,approximately 2.5 fold
same,Kd,"[12]; read-out: Dissociation constant, 5’CGG/3’GGC, direct binding assay",500 ± 100 nM
same,Fold weaker binding to 5’CCG/3’GCC than to 5’CAG/3’GAC,[13]; fluorescence anisotropy,~ 5 fold
same,Kd,"[13]; read-out: Dissociation constant, 5’CCG/3’GCG, direct binding assay",990 ± 200 nM
same,ΔTm (1 equiv.),[2],6 °C
same,ΔTm (2 equiv.),[2],10 °C
same,Binding preference among RNAs,[1],preferentially binds to 5’CAG/3’GAC and 5’CAG/3’GCC
same,Binding stoichiometry to 5’CAG/3’GCC,[14],stoichiometric amounts
same,Binding stoichiometry to 5’CAG/3’GAC,[15],stoichiometric amounts
same,Effect on ATP2A1 splicing,[4],exacerbated splicing abnormalities of ATP2A1
same,Toxicity as assessed by cell morphology,[7],strongest morphological changes
"COc1cccc2c1C(=O)c1c(O)c3c(c(O)c1C2=O)C[C@@](O)(C(C)=O)C[C@@H]3O[C@H]1C[C@H](N)[C@H](O)[C@H](C)O1 [DNM, Daunomycin]",Binding preference among RNAs,[1],prefers to bind 5’CCG/3’GAC
"O=C1c2c(O)ccc(O)c2C(=O)c2c(NCCNCCO)ccc(NCCNCCO)c21 [MTX, Mitoxantrone]",Binding preference among RNAs,[1],slight preference for 5’CCG/3’GAC while it discriminates against 5’CUG/3’GCC
"Cn1cc(NC(=O)c2cc(NC(=O)CN=C(N)N)cn2C)cc1C(=O)NCCC(=N)N [NTSP, netropsin]",Binding preference among RNAs,[1],slight preference for 5’CCG/3’GUC
"CCN(CC)CCCC(C)Nc1c2ccc(Cl)cc2nc2ccc(OC)cc12 (stereo not drawn) [QNC, Quinacrine]",Binding preference among RNAs,[1],prefers to bind 5’CAG/3’GCC
"Nc1ccc2cc3ccc(N)cc3nc2c1 [proflavin, Proflavin]",Binding preference among RNAs,[1],little preference for binding to a fully paired RNA or any of the RNAs with 1×1 nucleotide internal loops
